Like-named read-outs stand apart in the source and are kept apart here.
Columns and labels:
[1] = test system: K-562; assay: MTT anti-proliferative assay; type: cell-based, human; conditions: read-out: IC50 ± SD, K-562
[2] = test system: KG-1a; assay: MTT anti-proliferative assay; type: cell-based, human; conditions: read-out: IC50 ± SD, KG-1a
[3] = test system: Jurkat; assay: MTT anti-proliferative assay; type: cell-based, human; conditions: read-out: IC50 ± SD, Jurkat
[4] = target: EGFR (Homo sapiens, UniProt P00533); assay: EGFR kinase assay; type: biochemical
Chain of EGFR (P00533 25-1210): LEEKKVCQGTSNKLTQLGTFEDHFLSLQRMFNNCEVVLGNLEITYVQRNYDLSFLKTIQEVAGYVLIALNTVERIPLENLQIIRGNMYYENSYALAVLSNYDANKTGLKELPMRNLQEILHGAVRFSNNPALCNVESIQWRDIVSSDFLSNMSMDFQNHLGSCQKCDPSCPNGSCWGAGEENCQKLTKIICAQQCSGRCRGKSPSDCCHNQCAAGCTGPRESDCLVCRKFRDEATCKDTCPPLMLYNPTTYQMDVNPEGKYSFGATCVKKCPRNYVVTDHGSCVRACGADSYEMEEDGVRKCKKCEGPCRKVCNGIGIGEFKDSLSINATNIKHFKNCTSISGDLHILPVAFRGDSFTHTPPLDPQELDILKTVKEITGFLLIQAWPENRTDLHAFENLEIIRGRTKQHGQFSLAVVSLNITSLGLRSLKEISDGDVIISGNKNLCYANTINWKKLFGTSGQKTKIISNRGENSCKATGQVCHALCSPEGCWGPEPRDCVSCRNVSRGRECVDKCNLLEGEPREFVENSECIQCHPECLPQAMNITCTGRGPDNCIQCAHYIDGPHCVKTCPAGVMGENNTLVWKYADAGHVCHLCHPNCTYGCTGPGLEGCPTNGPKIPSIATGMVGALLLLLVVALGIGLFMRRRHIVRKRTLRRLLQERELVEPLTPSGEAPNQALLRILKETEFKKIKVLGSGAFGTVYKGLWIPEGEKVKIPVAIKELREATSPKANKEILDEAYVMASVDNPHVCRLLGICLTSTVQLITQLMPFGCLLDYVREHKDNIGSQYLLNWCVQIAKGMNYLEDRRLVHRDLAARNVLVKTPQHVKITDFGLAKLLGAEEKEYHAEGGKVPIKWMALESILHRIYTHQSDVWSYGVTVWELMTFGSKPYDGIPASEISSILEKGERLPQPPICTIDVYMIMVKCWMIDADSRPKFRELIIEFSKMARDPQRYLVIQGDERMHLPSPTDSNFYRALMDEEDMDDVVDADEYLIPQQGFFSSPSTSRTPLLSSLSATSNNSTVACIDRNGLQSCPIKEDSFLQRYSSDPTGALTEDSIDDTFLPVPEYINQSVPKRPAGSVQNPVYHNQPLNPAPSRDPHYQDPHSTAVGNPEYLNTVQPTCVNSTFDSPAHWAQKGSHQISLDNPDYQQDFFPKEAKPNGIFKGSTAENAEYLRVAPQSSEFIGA

[5] = target: c-Src (Homo sapiens, UniProt P12931); assay: Src kinase assay; type: biochemical
Chain of c-Src (P12931 whole entry): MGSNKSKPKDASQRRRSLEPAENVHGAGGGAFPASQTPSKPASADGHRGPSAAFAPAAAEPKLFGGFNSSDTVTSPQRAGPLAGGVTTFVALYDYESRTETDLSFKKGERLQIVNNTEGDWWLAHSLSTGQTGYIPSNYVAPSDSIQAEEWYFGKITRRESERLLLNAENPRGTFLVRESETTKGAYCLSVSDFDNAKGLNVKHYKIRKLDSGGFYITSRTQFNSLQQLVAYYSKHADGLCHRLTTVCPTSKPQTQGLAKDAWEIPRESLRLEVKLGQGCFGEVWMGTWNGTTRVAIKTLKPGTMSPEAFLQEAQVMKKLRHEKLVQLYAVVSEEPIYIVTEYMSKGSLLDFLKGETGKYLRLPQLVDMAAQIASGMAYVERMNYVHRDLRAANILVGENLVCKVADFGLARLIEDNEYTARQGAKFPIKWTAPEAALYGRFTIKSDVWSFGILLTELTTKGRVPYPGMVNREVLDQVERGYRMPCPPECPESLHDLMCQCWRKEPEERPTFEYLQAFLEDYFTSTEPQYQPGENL

[6] = test system: IL-6; assay: IL-6 ELISA in K-562 cells; type: cell-based, human; conditions: Homo sapiens, K562, 24 h, read-out: IL-6 protein levels (% of control)
In short: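 K-562 cells exposed 24 h to vehicle (DMSO), test compound at 10 μM or dexamethasone (positive control). IL-6 secreted into cell-free supernatant quantified by human IL-6 ELISA kit. Expressed as % of vehicle control, mean ± SD of three independent experiments, each in triplicate. Time course: in 12-well plates, medium changed when compound (10 μM) added, and media sampled at 0, 1, 4, 8, 12, 24, 48 h.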

[7] = test system: STAT3; assay: STAT3 activation assay; type: cell-based, human; conditions: K-562 cells, 10 μM, 24 h, nuclear extracts
In short: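 K562 cells seeded overnight in 10 cm plates, then given vehicle, test compound (10 μM) or WP1066 (positive control) for 24 h. Nuclear fractions extracted by kit. STAT3 activation measured in nuclear extracts by TransAM STAT3 ELISA per manufacturer. Mean ± SD of three independent experiments, each in triplicate.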

[8] = test system: RPMI-8226 cell line; assay: NCI in vitro one dose anticancer assay; type: cell-based; conditions: Homo sapiens, RPMI-8226, 48 h, read-out: % growth inhibition
In short: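 NCI protocol. Test compound added once at 10−5 M to ~60 human tumour lines from nine subpanels. Incubated 48 h at 37 °C, 5% CO2, 95% air, 100% relative humidity. Endpoint by sulforhodamine B protein staining with spectrophotometric absorbance. Growth of treated cells reported as percent of untreated cells.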

[9] = read-out: EGFR (IC50 μM), PGT substrate, ATP 50 μM
[10] = read-out: Src (IC50 μM), PGT substrate, ATP 50 μM

Structure (SMILES)	IC50 ([1]; Homo sapiens, K562, 24 h)	IC50 ([2]; Homo sapiens, KG-1a, 24 h)	IC50 ([3]; Homo sapiens, Jurkat, 24 h)	IC50 [4]	IC50 [5]	activity at 10 µM [6]	inhibition of STAT3 activation [7]	IC50 ([1]; MTT, 24 h treatment)	IC50 ([2]; MTT, 24 h treatment)	IC50 ([3]; MTT, 24 h treatment)	IC50 [4, 9]	IC50 [5, 10]	inhibition at 10 µM [8]
COc1ccc(C=CC(=O)c2ccc(NC(=O)CSc3nnc(-c4ccc(OC)c(OC)c4)o3)cc2)cc1 [Compound 8q, 2-((5-(3,4-Dimethoxyphenyl)-1,3,4-oxadiazol-2-yl)thio)-N-(4-(3-(4-methoxyphenyl)acryloyl)phenyl)acetamide]	40.2 ± 2.82 µM	45.3 ± 2.31 µM	31.9 ± 1.3 µM	11.4 ± 1.54 µM	29.5 ± 1.23 µM	30 to 75%	moderate activities						
O=C(CSc1nnc(-c2ccc(Cl)cc2)o1)Nc1ccc(C(=O)C=Cc2ccc(Cl)cc2)cc1 [Compound 8f, 2-((5-(4-Chlorophenyl)-1,3,4-oxadiazol-2-yl)thio)-N-(4-(3-(4-chloro-phenyl)acryloyl)phenyl)acetamide]	82.3 ± 3.08 µM	91.5 ± 4.15 µM	88.6 ± 1.35 µM	64.7 ± 3.65 µM	50.3 ± 3.5 µM	82 to 98%							
COc1ccc(/C=C/C(=O)c2ccc(NC(=O)CSc3nnc(-c4ccc(OC)cc4)o3)cc2)cc1 [Compound 8l, 2-(5-(4-Methoxyphenyl)-1,3,4-oxadiazol-2-ylthio)-N-(4-((E)-3-(4-methoxyphenyl)acryloyl)phenyl)acetamide]	35.2 ± 2.05 µM	38.3 ± 2.45 µM	33.3 ± 1.22 µM	12.3 ± 1.35 µM	25 ± 3.46 µM								
O=C(CSc1nnc(-c2ccccc2)o1)Nc1ccc(C(=O)C=Cc2ccc(Cl)cc2)cc1 [Compound 8b, N-(4-(3-(4-Chlorophenyl)acryloyl)phenyl)-2-((5-phenyl-1,3,4-oxadiazol-2-yl)thio)acetamide]	75.4 ± 4.61 µM	82.2 ± 4.56 µM	78.7 ± 2.13 µM	35.1 ± 1.36 µM	44.1 ± 3.5 µM	30 to 75%	moderate activities						
N.N.[Cl][Pt][Cl] [Cisplatin, reference compound]								3.21 ± 0.45 µM	12.2 ± 3.41 µM	15.1 ± 1.35 µM			
COc1ccc(C=CC(=O)c2ccc(NC(=O)CSc3nnc(-c4ccccc4)o3)cc2)cc1OC [Compound 8c, N-(4-(3-(3,4-Dimethoxyphenyl)acryloyl)phenyl)-2-((5-phenyl-1,3,4-oxadiazol-2-yl)thio)acetamide]	69.5 ± 5.15 µM	95.2 ± 3.88 µM	75.2 ± 1.25 µM	64.3 ± 3.56 µM	57.3 ± 2.4 µM	82 to 98%							
COc1ccc(C=CC(=O)c2ccc(NC(=O)CSc3nnc(-c4ccc(Cl)cc4)o3)cc2)cc1OC [Compound 8h, 2-(5-(4-Chlorophenyl)-1,3,4-oxadiazol-2-ylthio)-N-(4-(3-(3,4-dimethoxy-phenyl)acryloyl)phenyl)acetamide]	72.1 ± 3.32 µM	84.6 ± 5.21 µM	78.1 ± 2.1 µM	30.2 ± 2.35 µM	41.4 ± 4.5 µM								
COc1ccc(C=CC(=O)c2ccc(NC(=O)CSc3nnc(-c4ccc(Cl)cc4)o3)cc2)cc1 [Compound 8g, 2-(5-(4-Chlorophenyl)-1,3,4-oxadiazol-2-ylthio)-N-(4-(3-(4-methoxy-phenyl)acryloyl)phenyl)acetamide]	13.1 ± 1.65 µM	55.6 ± 1.34 µM	41.2 ± 0.91 µM	12.7 ± 1.25 µM	22.1 ± 2.15 µM								
COc1cc(C=CC(=O)c2ccc(NC(=O)CSc3nnc(-c4ccccc4)o3)cc2)cc(OC)c1OC [Compound 8d, N-(4-(3-(3.4.5-Trimethoxyphenyl)acryloyl)phenyl)-2-((5-phenyl-1,3,4-oxadiazol-2-yl)thio)acetamide]								22.8 ± 1.32 µM	31.3 ± 1.05 µM	28.3 ± 0.62 µM	11.2 ± 1.25 µM	13.4 ± 1.6 µM	
COc1ccc(-c2nnc(SCC(=O)Nc3ccc(C(=O)C=Cc4ccccc4)cc3)o2)cc1 [Compound 8j, 2-(5-(4-Methoxyphenyl)-1,3,4-oxadiazol-2-ylthio)-N-(4-(3-phenylacryloyl)phenyl)acetamide]	22.6 ± 2.34 µM	25.2 ± 0.48 µM	31.1 ± 0.46 µM	11.5 ± 1.24 µM	25.3 ± 1.56 µM								31.3 to 144%
COc1cc(-c2nnc(SCC(=O)Nc3ccc(C(=O)C=Cc4ccc(Cl)cc4)cc3)o2)cc(OC)c1OC [Compound 8u, N-(4-(3-(4-Chlorophenyl)acryloyl)phenyl)-2-((5-(3,4,5-trimethoxy-phenyl)-1,3,4-oxadiazol-2-yl)thio)acetamide]	84.2 ± 4.36 µM	95.7 ± 2.48 µM	> 100 µM	55.4 ± 4.35 µM	53.1 ± 5.6 µM	82 to 98%							
COc1ccc(C=CC(=O)c2ccc(NC(=O)CSc3nnc(-c4ccc(OC)c(OC)c4)o3)cc2)cc1OC [Compound 8r, 2-((5-(3,4-Dimethoxyphenyl)-1,3,4-oxadiazol-2-yl)thio)-N-(4-(3-(3,4-di-methoxyphenyl)acryloyl)phenyl)acetamide]	> 100 µM	93.1 ± 1.14 µM	> 100 µM	63.3 ± 2.36 µM	76.2 ± 3.65 µM	82 to 98%							
COc1ccc(-c2nnc(SCC(=O)Nc3ccc(C(=O)C=Cc4ccc(OC)c(OC)c4)cc3)o2)cc1 [Compound 8m]								23.1 ± 0.28 µM	31.5 ± 0.42 µM	28.4 ± 0.85 µM	10.2 ± 0.36 µM	12.5 ± 0.3 µM	
COc1ccc(-c2nnc(SCC(=O)Nc3ccc(C(=O)C=Cc4ccccc4)cc3)o2)cc1OC [Compound 8o, N-(4-Cinnamoylphenyl)-2-((5-(3,4-dimethoxyphenyl)-1,3,4-oxadiazol-2-yl)thio)acetamide]	58.4 ± 5.45 µM	65.6 ± 2.31 µM	94.1 ± 5.31 µM	71.1 ± 3.25 µM	51.2 ± 5.6 µM	82 to 98%							
COc1ccc(-c2nnc(SCC(=O)Nc3ccc(C(=O)C=Cc4ccc(Cl)cc4)cc3)o2)cc1 [Compound 8k, 2-(5-(4-Methoxyphenyl)-1,3,4-oxadiazol-2-ylthio)-N-(4-(3-(4-chloro-phenyl)acryloyl)phenyl)acetamide]	58.4 ± 3.75 µM	71.1 ± 1.22 µM	62.7 ± 2.71 µM	18.3 ± 2.35 µM	33.6 ± 2.35 µM								
COc1ccc(C=CC(=O)c2ccc(NC(=O)CSc3nnc(-c4cc(OC)c(OC)c(OC)c4)o3)cc2)cc1OC [Compound 8w, N-(4-(3-(3,4-Dimethoxyphenyl)acryloyl)phenyl)-2-((5-(3,4,5-trimethoxyphenyl)-1,3,4-oxadiazol-2-yl)thio)acetamide]	90.3 ± 2.91 µM	> 100 µM	> 100 µM	48.3 ± 2.36 µM	60.3 ± 2.5 µM	82 to 98%							
COc1cc(-c2nnc(SCC(=O)Nc3ccc(C(=O)C=Cc4ccccc4)cc3)o2)cc(OC)c1OC [Compound 8t, N-(4-Cinnamoylphenyl)-2-((5-(3,4,5-trimethoxyphenyl)-1,3,4-oxadiazol-2-yl)thio)acetamide]	73.2 ± 3.72 µM	84.6 ± 1.28 µM	76.4 ± 1.31 µM	22.3 ± 2.35 µM	40.2 ± 1.34 µM	30 to 75%							
COc1cc(C=CC(=O)c2ccc(NC(=O)CSc3nnc(-c4ccc(Cl)cc4)o3)cc2)cc(OC)c1OC [Compound 8i, 2-(5-(4-Chlorophenyl)-1,3,4-oxadiazol-2-ylthio)-N-(4-(3-(3,4,5-trimethoxyphenyl)acryloyl)phenyl)acetamide]	55.3 ± 4.89 µM	79 ± 3.02 µM	62.6 ± 1.37 µM	29.3 ± 3.65 µM	43.7 ± 3.5 µM								
